Laboratory results from ChEMBL document CHEMBL1133378, “Synthesis and evaluation of daunorubicin-paclitaxel dimers” (Bioorg Med Chem Lett, 2000).

Assays:
Type in all cases: functional, cell-based
Settings in all cases: Homo sapiens
[1] = test system: MES-SA/Dx5; assay: The compound was evaluated for the growth inhibition of Dx5 cell lines using MTT assay.
Outline: (§1)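 MTT assay: MES-SA (uterine tumor) or P-gp-overexpressing MES-SA/Dx5 cells seeded at 80,000 cells/mL, grown 24 h at 37 C in humidified 5% CO2, then drug-exposed at serial dilutions for 72 h. MTT (5 mg/mL stock in PBS) added for 3 h, formazan dissolved in 0.1 N HCl-isopropanol, absorbance read at 570 nm. IC50 from plotted data, mean of 8-16 determinations.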

[2] = test system: MES-SA/Dx5; assay: The compound was evaluated for the growth inhibition of Dx5 w/PSC cell lines using MTT assay.; outline: as §1
[3] = test system: MES-SA; assay: The compound was evaluated for the growth inhibition of MES-SA uterine tumor cell lines using MTT assay.; outline: as §1

Structure (SMILES)	IC50 [1] [nM]	IC50 [2] [nM]	IC50 [3] [nM]
COc1cccc2c1C(=O)c1c(O)c3c(c(O)c1C2=O)C[C@@](O)(C(C)=O)C[C@@H]3OC1CC(NC(=O)c2ccccc2C(=O)NCCC(=O)O[C@@H]2C[C@@H]3OC[C@]3(OC(C)=O)C3[C@@H](OC(=O)c4ccccc4)[C@@]4(O)C[C@@H](OC(=O)[C@@H](O)[C@H](NC(=O)c5ccccc5)c5ccccc5)C(C)=C([C@H](OC(C)=O)C(=O)[C@]32C)C4(C)C)C(O)C(C)O1 (stereo partly specified)	16000	36	99
COc1cccc2c1C(=O)c1c(O)c3c(c(O)c1C2=O)C[C@@](O)(C(C)=O)C[C@@H]3OC1CC(NC(=O)CCCC(=O)NCCC(=O)O[C@@H]2C[C@@H]3OC[C@]3(OC(C)=O)C3[C@@H](OC(=O)c4ccccc4)[C@@]4(O)C[C@@H](OC(=O)[C@@H](O)[C@H](NC(=O)c5ccccc5)c5ccccc5)C(C)=C([C@H](OC(C)=O)C(=O)[C@]32C)C4(C)C)C(O)C(C)O1 (stereo partly specified)	> 50000	1100	950
COc1cccc2c1C(=O)c1c(O)c3c(c(O)c1C2=O)C[C@@](O)(C(C)=O)C[C@@H]3OC1CC(NC(=O)c2ccc(C(=O)NCCC(=O)O[C@@H]3C[C@@H]4OC[C@]4(OC(C)=O)C4[C@@H](OC(=O)c5ccccc5)[C@@]5(O)C[C@@H](OC(=O)[C@@H](O)[C@H](NC(=O)c6ccccc6)c6ccccc6)C(C)=C([C@H](OC(C)=O)C(=O)[C@]43C)C5(C)C)cc2)C(O)C(C)O1 (stereo partly specified)	10000	1000	1000
COc1cccc2c1C(=O)c1c(O)c3c(c(O)c1C2=O)C[C@@](O)(C(C)=O)C[C@@H]3OC1CC(NC(=O)CCCCC(=O)NCCC(=O)O[C@@H]2C[C@@H]3OC[C@]3(OC(C)=O)C3[C@@H](OC(=O)c4ccccc4)[C@@]4(O)C[C@@H](OC(=O)[C@@H](O)[C@H](NC(=O)c5ccccc5)c5ccccc5)C(C)=C([C@H](OC(C)=O)C(=O)[C@]32C)C4(C)C)C(O)C(C)O1 (stereo partly specified)	> 50000	–	2300
COc1cccc2c1C(=O)c1c(O)c3c(c(O)c1C2=O)C[C@@](O)(C(C)=O)C[C@@H]3OC1CC(NC(=O)CCC(=O)NCCC(=O)O[C@@H]2C[C@@H]3OC[C@]3(OC(C)=O)C3[C@@H](OC(=O)c4ccccc4)[C@@]4(O)C[C@@H](OC(=O)[C@@H](O)[C@H](NC(=O)c5ccccc5)c5ccccc5)C(C)=C([C@H](OC(C)=O)C(=O)[C@]32C)C4(C)C)C(O)C(C)O1 (stereo partly specified)	> 50000	–	700
COc1cccc2c1C(=O)c1c(O)c3c(c(O)c1C2=O)C[C@@](O)(C(C)=O)C[C@@H]3O[C@H]1C[C@H](N)[C@H](O)[C@H](C)O1 [DAUNORUBICIN]	2000	14	21
CC(=O)O[C@H]1C(=O)[C@@]2(C)C([C@H](OC(=O)c3ccccc3)[C@]3(O)C[C@H](OC(=O)[C@H](O)[C@@H](NC(=O)c4ccccc4)c4ccccc4)C(C)=C1C3(C)C)[C@]1(OC(C)=O)CO[C@@H]1C[C@@H]2O.COc1cccc2c1C(=O)c1c(O)c3c(c(O)c1C2=O)C[C@@](O)(C(C)=O)C[C@@H]3OC1CC(N)C(O)C(C)O1 (stereo partly specified) [MIXTURE OF DAUNORUBICIN AND PACLITAXEL]	1000	–	11
CC(=O)O[C@H]1C(=O)[C@@]2(C)[C@H]([C@H](OC(=O)c3ccccc3)[C@]3(O)C[C@H](OC(=O)[C@H](O)[C@@H](NC(=O)c4ccccc4)c4ccccc4)C(C)=C1C3(C)C)[C@]1(OC(C)=O)CO[C@@H]1C[C@@H]2O [PACLITAXEL]	2700	0.3	0.6
